High-throughput results (PubChem BioAssay)
PRMT1 FP inh – PRMT1 (human) inhibition, primary screen | inhibition, % at 2.79 µM | Q99873 | recombinant PRMT1, activity-based probe fluorescence polarization | actives 1.3% (n = 370,000);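 active = inhibition above about 21% made by adding two undisclosed values, limit read from the data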
SIAE inh – inhibitors of human sialic acid acetylesterase SIAE. inhibition, % at 9.66 µM. actives 0.69% (n = 370,000). AID 1053197. Q9HAT2. SIAE FP-Rh probe binding, fluorescence polarization;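 active = inhibition above a cutoff: mean of compounds within the control limits plus 3 SD of those, cut at about 17% in these data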;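 also: 0% = plate median of compound wells and 100% = probe without SIAE protein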
HTRA1 inhibitor – inhibitors of human serine peptidase HTRA1 | recombinant HTRA1, FP-rhodamine activity-based probe, fluorescence polarization | inhibition, % at 5.96 µM | actives 0.5% (n = 340,000) | AID 504803; in the data active = inhibition above about 36%;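 also: 0% = enzyme with DMSO and 100% = wells lacking enzyme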
TCR-CD3 inh – blocks the human TCR-CD3 interaction; TAMRA-labeled TCR probe fluorescence, biochemical; inhibition, % at 9.4 µM; actives 0.37% (n = 360,000); AID 651800; in the data active = inhibition above about 19%;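 also: recombinant mutant TCR 2C K166C tagged with TAMRA read by polarization; 0% = receptor in buffer alone and 100% = receptor with positive control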
ABHD4 inh – inhibits mouse alpha/beta hydrolase domain 4; Q8VD66; purified mABHD4, FP-Rh probe fluorescence polarization; inhibition, % at 8.92 µM; actives 0.54% (n = 370,000);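 active = inhibition exceeding the mean over every tested compound plus 3 SD, cut at about 30% in these data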;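 also: 0% = plate median of compound wells and 100% = S159A mutant with DMSO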
Target sequence (Q8VD66 whole entry, looked up, the tested form may be a part): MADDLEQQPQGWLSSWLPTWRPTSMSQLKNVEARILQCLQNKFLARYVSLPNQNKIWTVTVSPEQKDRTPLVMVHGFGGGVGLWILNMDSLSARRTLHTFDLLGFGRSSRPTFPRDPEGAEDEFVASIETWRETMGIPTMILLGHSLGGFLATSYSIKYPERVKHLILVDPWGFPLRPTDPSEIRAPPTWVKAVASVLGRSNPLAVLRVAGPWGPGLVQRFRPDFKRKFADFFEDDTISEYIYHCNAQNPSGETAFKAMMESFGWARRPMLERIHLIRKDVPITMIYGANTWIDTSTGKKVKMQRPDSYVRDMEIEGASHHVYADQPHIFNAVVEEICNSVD
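Test system: mouse ABHD4 enzyme, wild type. Reagent: FP-Rh fluorescent activity-based probe, added after compound pre-incubation. Timing: pre-incubation 45 min, probe exposure 60 min, at 25 °C. Technique: FP readout, ex 525 nm / em 598 nm. Benchmarks: high control S159A mutant with DMSO, low control median of compound wells.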
PRMT1 inh conf – confirmation of human PRMT1 inhibitors | shares compounds with PRMT1 FP inh | recombinant His-PRMT1, activity-based probe fluorescence polarization | inhibition, % at 2.79 µM | actives 42% (n = 3,300) | AID 687036;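 active = mean inhibition across replicates above the hit cutoff derived for the earlier primary screen, cut at about 22% in these data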
Starred values were filed as active, the others as inactive; / = no result shown. Rows were chosen to be rich in hits. Some 2.5% of all compounds tested hit in one or more screens of this group.

SMILES	PRMT1 FP inh	SIAE inh	HTRA1 inhibitor	TCR-CD3 inh	ABHD4 inh	PRMT1 inh conf
Cc1ccc(N=CC2=C(O)CC(C)(C)CC2=O)nc1	-3	1	-2	-3	2	/
O=C(NCC(c1ccco1)N1CCCCC1)C(c1ccccc1)c1ccccc1 (stereo unspecified)	0	7	-2	6	2	/
FC(F)(F)Oc1cccc(Cn2ccc3ccc(-c4ccc5ccn(Cc6cccc(OC(F)(F)F)c6)c5c4)cc32)c1	-2	3	/	/	3	/
O=C(c1ccc(-c2ccc([N+](=O)[O-])cc2)o1)N1CCCCC1	46*	0	0	-4	3	11
CN(C)CCCN(C(=O)CCOc1ccccc1)c1nc2c(F)cccc2s1	31*	-1	1	4	4	4
Cc1cc2cc(C=C(C#N)C#N)c(Cl)nc2cc1C	86*	0	-1	9	8	8
Cc1ccc(N/C=C2/Sc3ccccc3NC2=O)cc1	31*	2	4	-5	-3	10
Cc1cc(NC(=O)Cc2cc(F)cc(F)c2)no1	-2	0	-4	-2	-2	/
Cc1ccc2c(C)c(C)c(=O)n(C)c2c1	-2	8	-2	3	3	/
CC(C)Oc1ccc(CN2CCC2(C)C(=O)NCc2cccc3ccccc23)cc1 (stereo unspecified)	-7	-9	/	10	-6	/
COc1ccc(-c2cn(-c3ccc(C)c(C)c3)c(=S)[nH]2)cc1OC	31*	3	6	1	6	18
CC(=O)Nc1ccc2cc3ccc(NC(C)=O)cc3nc2c1	37*	-7	9	-5	5	22*
COc1ccc(N2C(=O)CC(Sc3nnc(-c4ccccc4)o3)C2=O)cc1 (stereo unspecified)	63*	-14	-1	-6	0	39*
CCC(CC)c1nnc(NC(=O)c2cc(C(=O)OC)cc([N+](=O)[O-])c2)s1	29*	-1	0	-4	-6	20
COc1ccc(-c2nc(CSCC(=O)NCCCN3CCCC3=O)c(C)o2)cc1OC	-3	-3	4	5	1	/
NCCc1nnc(SCC(=O)Nc2cccc(Cl)c2)o1	25*	1	-5	2	1	14
COC(=O)/C=C1\OC(C2CC2)c2ccccc21 (stereo unspecified)	-3	3	/	7	13	/
Cc1ccc(-c2nnc(SCC(=O)Nc3ccc(-c4nc5ccc(C)cc5s4)cc3)n2Cc2ccco2)cc1	34*	-19	/	/	-21	22*
COC(=O)CC1C(=O)NCCN1C(=O)CSc1nc2ccccc2s1 (stereo unspecified)	36*	5	1	2	-1	37*
CC(=O)N(c1ccccc1)C1SC(=O)N(c2ccccc2)C1=O (stereo unspecified)	13	1	-4	5	5	/
CC(C)CCNC(=O)C(=O)NCC1OCCCN1S(=O)(=O)c1cccs1 (stereo unspecified)	2	-2	3	-3	-6	/
O=c1[nH]c(=O)n(Cc2ccccc2)c2nc(-c3ccco3)cc(C(F)(F)F)c12	1	1	4	4	13	/
CCn1c(SCC(=O)c2ccccc2)nc2sc3c(c2c1=O)CCN(C)C3	55*	-5	-14	-2	6	14
N#C/C(=C\c1ccccc1)C(=O)NNS(=O)(=O)c1cccc([N+](=O)[O-])c1	43*	-5	-3	3	7	4
COC(=O)c1ccccc1NC(=O)CSc1nnc(-c2ccncc2)o1	34*	-4	4	-6	8	45*
SMILES	PRMT1 FP inh	SIAE inh	HTRA1 inhibitor	TCR-CD3 inh	ABHD4 inh	PRMT1 inh conf
COC(=O)[C@]12C[C@H](CC(=O)N3CCN(C(=O)C4CC4)CC3)C(=O)N(CCc3ccc(OC)c(OC)c3)C1=C[C@H](COCc1ccccc1)O[C@@H]2C	-3	2	/	/	2	/
Nc1ccccc1SC(CC(=O)c1ccccc1)c1ccccc1 (stereo unspecified)	/	/	-8	/	/	/
O=C(CC1SC(=O)NC1=O)Nc1ccc(Cl)cc1 (stereo unspecified)	40*	1	2	6	-6	39*
CC(=O)Nc1ccc(NC(=O)C(C)OC(=O)/C(C#N)=C/c2ccc(N(C)C)cc2)cc1 (stereo unspecified)	30*	-134	-14	-20	-29	39*
O=C(CCN1CCC(c2ccccc2)C1)c1ccc2c(c1)OCCO2 (stereo unspecified)	36*	3	2	9	1	19
C=CCNC(=O)c1onc(CSc2ccccc2)c1C(=O)O	-2	-1	-4	-1	11	/
